PostGolgi yeast – growth inhibition of a yeast mutant, post-Golgi transport screen; inhibition, % at 10 µM; post-Golgi transport phenotypic cell assay; 0.9% of 98,000 active;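 note: yeast cells grown in 1536-well plates; yeast grown about 18 h at 30C before absorbance read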
PostGolgi ctrl – growth of the yeast control strain, post-Golgi counter-screen; efflux-deficient yeast background strain, growth absorbance A615, 16 h; inhibition, % at 10 µM; 5% of 98,000 active; AID 738
tolC growth inh – E. coli tolC mutant growth inhibition; E. coli BW25113 tolC mutant growth, OD615; growth inhibition, % at 10 µM (by protocol); 2.2% of 65,000 active;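 active = growth inhibition at or above a cutoff equal to the mean over every tested compound plus 3 SD, cut at about 60% in these data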;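 note: growth measured after 20 h incubation at 37 °C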
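Test system – E. coli BW25113 ΔtolC::kan, tolC deletion mutant strain · Detection – OD at 615 nm · Buffer or medium – LB with kanamycin 50 µg/mL · Times – 20 h compound exposure of bacteria at 37 °C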
D1 mod – allosterically modulates the human D1 dopamine receptor; P21728; HEK293 D1, CRE-luciferase, dopamine EC30 potentiation; actives deviate in either direction; B-score at 10 µM; 5.9% of 58,000 active; AID 641;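 active = luminescence count or its row- and column-corrected plate score outside the 99.7% band of the plate's sample wells, on either side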
Target sequence (P21728 whole entry, looked up): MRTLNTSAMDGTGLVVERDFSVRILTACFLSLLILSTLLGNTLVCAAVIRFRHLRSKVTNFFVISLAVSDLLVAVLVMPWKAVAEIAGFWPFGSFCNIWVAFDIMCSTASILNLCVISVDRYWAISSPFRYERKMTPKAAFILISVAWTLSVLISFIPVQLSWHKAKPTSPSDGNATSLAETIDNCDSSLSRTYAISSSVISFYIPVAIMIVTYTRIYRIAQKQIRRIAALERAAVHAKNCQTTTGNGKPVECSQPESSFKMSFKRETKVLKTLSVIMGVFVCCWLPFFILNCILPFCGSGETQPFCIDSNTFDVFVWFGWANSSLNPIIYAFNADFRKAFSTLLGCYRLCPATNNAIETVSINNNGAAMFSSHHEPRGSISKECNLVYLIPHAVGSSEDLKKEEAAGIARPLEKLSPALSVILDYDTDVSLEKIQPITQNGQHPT
Ecoli WT expand – blocks growth of wild type E. coli BW25113; OD600 absorbance; growth inhibition, % at 100 µM; 0.15% of 98,000 active;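 active = growth inhibition above about 50% at one test dose, limit read from the data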;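 note: growth measured after 20 h incubation at 37 °C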
DAT uptake mod – changed human dopamine transporter uptake under cocaine IC80. B-score at 10 µM. 1.3% of 110,000 active. Q01959. LLC-PK1 hDAT cells, [14C]-dopamine uptake with cocaine IC80; actives deviate in either direction;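 active = Z score or B-score, a plate-position-corrected score, falls beyond the plate's 99.7% confidence bounds, in either direction; inactive = both scores lie inside the 99.7% bounds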
Large screens that a line does not name were inactive. Shown are actives, neighbours in structure and some others; about 9.3% of the full set was active somewhere. Cut-off read from the data, not from the text of the source, unless noted: active = inhibition above about 30%; inactive = the rest.

CCOC(=O)C1CCN(S(=O)(=O)c2ccc(OC)c(OC)c2)CC1	none (no result: tolC growth inh, D1 mod)
Cc1ccc(N2CCN(C(=O)c3ccccc3Br)CC2)c(C)c1	PostGolgi ctrl 37
COc1cc2cc(C#N)c(SCC(=O)N3CCOCC3)nc2cc1OC	none (no result: PostGolgi yeast, PostGolgi ctrl, tolC growth inh, D1 mod, Ecoli WT expand)
O=C(C[n+]1cccc(NC(=O)c2ccccc2)c1)c1ccc(NC(=O)c2ccccc2)cc1	Ecoli WT expand 62.0 (no result: tolC growth inh, D1 mod, DAT uptake mod)
O=C1c2ccccc2C(Nc2cccc(C(F)(F)F)c2)N1Cc1ccco1 (configuration not stated)	PostGolgi ctrl 32.0, tolC growth inh 93.1
CN1CCCCc2c1[nH]c1ccccc1c2=O	none
CCOC(=O)Cc1csc(NC(=O)c2ccc(NC(C)=O)cc2)n1	none (no result: PostGolgi yeast, PostGolgi ctrl, tolC growth inh, D1 mod, Ecoli WT expand)
Cc1c(C(=O)Nc2ccc3c(c2)OCO3)sc2ncn(CC(=O)N3CC(C)CC(C)C3)c(=O)c12 (configuration not stated)	none (no result: tolC growth inh, D1 mod)
COc1ccc(OCC(=O)NNc2c3ccccc3nc3ccccc23)cc1	none (no result: tolC growth inh, D1 mod)
O=C(c1ccc(F)cc1)N1CCCCC(Sc2nnc3ccccn23)C1=O (configuration not stated)	none
O=C(Nc1nc2ccccc2s1)C1CC(=O)N(c2ccc(Br)cc2)C1 (configuration not stated)	PostGolgi ctrl 46.2 (no result: tolC growth inh, D1 mod)
COc1ccccc1N1CCN(C(=O)c2cc(-c3ccc(C)cc3)on2)CC1	tolC growth inh 85.6
O=C1CC(O)(C(F)(F)F)Oc2c1ccc1ccccc21 (configuration not stated)	PostGolgi ctrl 37, tolC growth inh 97, DAT uptake mod -3.5
CC1=C/C(=N\OS(=O)(=O)c2ccccc2)C(C)=CC1=O	PostGolgi yeast 36, PostGolgi ctrl 48 (no result: tolC growth inh, D1 mod)
COc1ccccc1NC(=O)Cn1nc(-c2ccc(Cl)cc2)c2ccccc2c1=O	none (no result: tolC growth inh, D1 mod)
O=C(CSc1ncn(-c2ccccc2)n1)Nc1nc2c(s1)CCCC2	PostGolgi ctrl 46, tolC growth inh 61
CCc1ccc(S(=O)(=O)c2n[nH]n3c2nc(=O)c2ccccc23)cc1	PostGolgi ctrl 50
c1ccc(N2CCN(c3nnc(Cc4cccnc4)c4ccccc34)CC2)nc1	none (no result: D1 mod)
Cc1ccc(/C=C/c2ccc(=O)n(Cc3ccccc3Cl)n2)cc1	PostGolgi ctrl 42 (no result: tolC growth inh, D1 mod)
CCOc1ccc2[nH]c(=O)c(C(c3nnnn3CC3CCCO3)N3CCc4ccccc4C3)cc2c1 (configuration not stated)	none
Cc1c(NC(=O)CCCCCN2C(=O)C3C4C=CC(C4)C3C2=O)c(=O)n(-c2ccccc2)n1C (configuration not stated)	none
COc1ccc(C2CC(c3ccc(OC)cc3)n3nc(NC(=O)c4ccco4)nc3N2)cc1 (configuration not stated)	PostGolgi ctrl 31
CCCC(=O)N1CCN(c2ccc(NC(=O)c3cc4ccccc4o3)cc2Cl)CC1	PostGolgi yeast 86.4, PostGolgi ctrl 50.1
CCCCSC1=C(C#N)C(c2ccccc2C)C(C(=O)OCC)C(=O)N1 (configuration not stated)	tolC growth inh 71
Cc1[nH]n2c(=O)c3c(nc2c1-c1ccccc1)CCC3	none
CCC(=O)N1CCN(c2ccc(OC)cc2[N+](=O)[O-])CC1	none (no result: tolC growth inh, D1 mod)
O=C(CSc1nc2nc(-c3cccs3)cc(C(F)(F)F)c2c(=O)[nH]1)NCc1ccco1	tolC growth inh 91
Cc1ccc(OC(=O)c2ccc(N3CCOCC3)c([N+](=O)[O-])c2)cc1	PostGolgi ctrl 38 (no result: tolC growth inh, D1 mod)
O=c1c2c3nc4ccccc4nc3n(-c3ccc4c(c3)OCCO4)c2ncn1CC1CCCO1 (configuration not stated)	none (no result: PostGolgi yeast, PostGolgi ctrl, Ecoli WT expand, DAT uptake mod)
Cc1ccc(C)c(S(=O)(=O)Nc2ccc3scnc3c2)c1	PostGolgi ctrl 49.5
COc1ncccc1-c1nnn(-c2ccc(F)cc2)n1	none (no result: PostGolgi yeast, PostGolgi ctrl, tolC growth inh, D1 mod, Ecoli WT expand)
c1ccc(-c2ccccc2-n2cnnn2)cc1	none (no result: PostGolgi yeast, PostGolgi ctrl, Ecoli WT expand)
Cc1cc(C)c(C)c(OCCCCn2cnc3ccccc3c2=O)c1	PostGolgi ctrl 37 (no result: tolC growth inh, D1 mod)
COc1ccccc1N1CCN(C(=O)c2cc(-c3ccc(Cl)cc3)on2)CC1	PostGolgi ctrl 39.6
O=C(COc1ccc(Cl)cc1Cl)NCCCn1ccnc1	none
N#CC1=C(N)OC2=C(C(=O)CCC2)C1c1ccc(OC(=O)N2CCOCC2)cc1 (configuration not stated)	PostGolgi ctrl 37.6
O=c1c2c3c(sc2nc2n1CCC2)CCC3	none
C=C(C)C1CCC(C)=C1COC(=O)Nc1ccccc1 (configuration not stated)	tolC growth inh 78
O=C(N/C(=C\c1cccnc1)C(=O)N1CCOCC1)c1cccc(Br)c1	none (no result: tolC growth inh, D1 mod)
Cc1ccc(-c2cc(C(=O)NCCN3CCOCC3)no2)cc1	PostGolgi ctrl 30.4
Cn1nnnc1SCCNC/C=C/c1ccccc1	none
CCCC(=O)c1ccc(N2CCCCCC2)c(F)c1	tolC growth inh 68
O=C1NCCCC1C(=O)N1CCN(C(=O)C2CCCNC2=O)CC1 (configuration not stated)	none (no result: PostGolgi yeast, PostGolgi ctrl, Ecoli WT expand, DAT uptake mod)
CCOC(=O)Cc1csc(NC(=O)c2ccc(S(=O)(=O)N3CCCCC3)cc2)n1	tolC growth inh 62 (no result: D1 mod)
CCOC(=O)CSc1nc2ccccc2c(=O)n1CC1CCC(C(=O)NCc2ccco2)CC1 (configuration not stated)	PostGolgi ctrl 36.4
CCCc1[nH]nc2c1C(c1ccc(OC(=O)N3CCOCC3)cc1)C(C#N)=C(N)O2 (configuration not stated)	none
COc1ccc(C2CC(c3ccc(OC)cc3)n3nc(N)nc3N2)cc1 (configuration not stated)	none (no result: PostGolgi yeast, PostGolgi ctrl, Ecoli WT expand)
CC1CN(Cc2cc(=O)[nH]c(C3CC3)n2)CC(C)O1 (configuration not stated)	DAT uptake mod -6.76 (no result: tolC growth inh, D1 mod)
c1ccc(-c2nnc3sc(-c4ccncc4)nn23)cc1	none
c1ccc(-n2nnnc2Oc2cccc3cccnc23)cc1	tolC growth inh 91
CCN1C(=S)SC(=O)C1=C1C=C(C)N(Cc2ccco2)C(C)=C1	PostGolgi ctrl 38
Cc1ccc(Sc2ccc(/C=N/O)cc2[N+](=O)[O-])cc1	PostGolgi ctrl 31 (no result: tolC growth inh, D1 mod)
COc1ccc(C(=O)N2CCN(C(=O)Cc3ccccc3)CC2)cc1OC	PostGolgi ctrl 47
CN1CCN(C(=O)C2=C[C@@H](C3CCCCC3)C[C@@H](OCCCCO)O2)CC1	none (no result: PostGolgi yeast, PostGolgi ctrl, tolC growth inh, D1 mod, Ecoli WT expand)
CCCCCCCOc1ccc(OC(=O)c2ccncc2)cc1	none (no result: tolC growth inh, D1 mod)
O=C(NCc1ccccc1)c1cc2nc(C3CC3)cc(C(F)(F)F)n2n1	none (no result: tolC growth inh, D1 mod)
O=C(NCCc1c[nH]c2ccccc12)c1ccc(S(=O)(=O)NCc2ccco2)cc1	DAT uptake mod -7.67
Cc1cccc(C(=O)NCCc2csc(C)n2)c1	none (no result: tolC growth inh, D1 mod)
CN(c1ccccc1)S(=O)(=O)c1ccc(C(=O)OCC(=O)N2CCOCC2)cc1	none
CCCCCc1c(C)nc(NCc2ccccc2)[nH]c1=O	PostGolgi ctrl 39 (no result: D1 mod)
CC(C)C(=O)Nc1ccc(NC(=S)NC(=O)c2ccc([N+](=O)[O-])cc2)cc1	none (no result: tolC growth inh, D1 mod)

Source: PubChem (several laboratories)
